Key:
Assay type in all cases: biochemical
[1] = molecular target: T1, Lyp (Homo sapiens, UniProt Q9Y2R2); experiment: PTP activity assay with pNPP, Lyp
T1 sequence (Q9Y2R2 1-807): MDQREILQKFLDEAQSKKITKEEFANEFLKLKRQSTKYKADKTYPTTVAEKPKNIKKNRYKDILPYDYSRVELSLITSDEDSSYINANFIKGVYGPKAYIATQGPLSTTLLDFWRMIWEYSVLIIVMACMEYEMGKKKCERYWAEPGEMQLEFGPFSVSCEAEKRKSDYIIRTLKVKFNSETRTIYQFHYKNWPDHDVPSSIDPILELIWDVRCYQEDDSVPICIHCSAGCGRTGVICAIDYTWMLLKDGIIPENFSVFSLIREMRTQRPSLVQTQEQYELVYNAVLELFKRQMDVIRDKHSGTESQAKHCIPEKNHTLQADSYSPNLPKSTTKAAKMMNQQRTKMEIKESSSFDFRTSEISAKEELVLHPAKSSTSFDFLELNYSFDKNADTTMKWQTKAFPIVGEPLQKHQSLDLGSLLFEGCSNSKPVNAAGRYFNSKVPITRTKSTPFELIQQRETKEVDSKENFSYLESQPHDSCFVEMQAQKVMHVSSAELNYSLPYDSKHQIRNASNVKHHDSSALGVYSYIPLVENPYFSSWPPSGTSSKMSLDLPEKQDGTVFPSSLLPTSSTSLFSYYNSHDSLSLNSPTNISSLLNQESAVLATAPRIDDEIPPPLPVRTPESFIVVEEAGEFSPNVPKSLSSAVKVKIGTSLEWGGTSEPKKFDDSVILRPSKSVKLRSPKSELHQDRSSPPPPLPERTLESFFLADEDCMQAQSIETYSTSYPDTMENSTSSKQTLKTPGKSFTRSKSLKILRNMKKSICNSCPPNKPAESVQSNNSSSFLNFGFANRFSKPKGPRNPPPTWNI

[2] = molecular target: T2, VHX (Homo sapiens, UniProt Q9NRW4); experiment: PTP activity assay with pNPP, VHX
T2 sequence (Q9NRW4 1-184): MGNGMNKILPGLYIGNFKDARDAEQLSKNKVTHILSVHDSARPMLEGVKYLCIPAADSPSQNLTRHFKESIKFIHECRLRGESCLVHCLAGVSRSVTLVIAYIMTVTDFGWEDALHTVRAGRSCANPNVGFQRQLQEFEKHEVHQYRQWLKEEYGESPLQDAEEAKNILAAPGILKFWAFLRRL
Summary of the method: (§1)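 Reactions started by adding enzyme to mixtures with various pNPP and test-compound concentrations. Rates were fitted with an enzyme-kinetics model for Ki.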

[3] = molecular target: LAR (Homo sapiens, UniProt P10586); experiment: PTP activity assay with pNPP, LAR
Summary of the method: as §1

[4] = molecular target: T3, PTP1B (Homo sapiens, UniProt P18031); experiment: PTP activity assay with pNPP, PTP1B
T3 sequence (P18031 1-435): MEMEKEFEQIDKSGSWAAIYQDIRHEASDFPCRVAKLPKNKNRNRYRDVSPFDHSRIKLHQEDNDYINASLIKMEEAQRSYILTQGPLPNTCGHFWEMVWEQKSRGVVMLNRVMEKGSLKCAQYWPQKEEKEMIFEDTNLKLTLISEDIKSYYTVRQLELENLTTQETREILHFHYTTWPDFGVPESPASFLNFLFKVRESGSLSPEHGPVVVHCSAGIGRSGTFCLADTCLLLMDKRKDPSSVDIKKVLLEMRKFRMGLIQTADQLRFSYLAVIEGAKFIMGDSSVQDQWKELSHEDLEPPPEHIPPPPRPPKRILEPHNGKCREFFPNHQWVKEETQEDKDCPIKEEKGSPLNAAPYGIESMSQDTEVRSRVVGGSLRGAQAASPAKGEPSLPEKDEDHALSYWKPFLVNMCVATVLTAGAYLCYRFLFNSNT
Summary of the method: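 Reactions started by adding enzyme (2 nM final) to mixtures with varied pNPP and varied test compound. Rates fitted with an enzyme-kinetics model to give Ki and mode of inhibition.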

[5] = molecular target: T4, TC-PTP (Homo sapiens, UniProt P17706); experiment: TC-PTP-catalyzed pNPP hydrolysis inhibition
T4 sequence (P17706 1-415): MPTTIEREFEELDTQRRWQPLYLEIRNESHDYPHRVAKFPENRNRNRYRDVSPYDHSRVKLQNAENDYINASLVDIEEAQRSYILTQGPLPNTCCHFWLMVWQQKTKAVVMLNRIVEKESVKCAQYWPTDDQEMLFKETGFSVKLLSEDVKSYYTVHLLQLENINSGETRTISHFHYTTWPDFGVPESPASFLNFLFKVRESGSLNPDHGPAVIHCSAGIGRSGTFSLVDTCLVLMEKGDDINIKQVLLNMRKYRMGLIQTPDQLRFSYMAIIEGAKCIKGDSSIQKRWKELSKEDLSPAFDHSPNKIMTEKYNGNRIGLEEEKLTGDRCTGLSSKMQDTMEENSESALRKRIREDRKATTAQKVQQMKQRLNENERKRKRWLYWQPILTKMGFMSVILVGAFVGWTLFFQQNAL
Summary of the method: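 IC50: enzyme added last (10 nM or 0.4 nM final) to 2 mM pNPP (Km) plus varied test compound, 30 min at room temperature, NaOH quench, A405. Reversibility: enzyme preincubated with test compound 30 min before pNPP. Mode/Ki: 0.4 nM enzyme, varied pNPP and inhibitor, kinetic fit.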

Chain of LAR (P10586 30-1907, species assumed): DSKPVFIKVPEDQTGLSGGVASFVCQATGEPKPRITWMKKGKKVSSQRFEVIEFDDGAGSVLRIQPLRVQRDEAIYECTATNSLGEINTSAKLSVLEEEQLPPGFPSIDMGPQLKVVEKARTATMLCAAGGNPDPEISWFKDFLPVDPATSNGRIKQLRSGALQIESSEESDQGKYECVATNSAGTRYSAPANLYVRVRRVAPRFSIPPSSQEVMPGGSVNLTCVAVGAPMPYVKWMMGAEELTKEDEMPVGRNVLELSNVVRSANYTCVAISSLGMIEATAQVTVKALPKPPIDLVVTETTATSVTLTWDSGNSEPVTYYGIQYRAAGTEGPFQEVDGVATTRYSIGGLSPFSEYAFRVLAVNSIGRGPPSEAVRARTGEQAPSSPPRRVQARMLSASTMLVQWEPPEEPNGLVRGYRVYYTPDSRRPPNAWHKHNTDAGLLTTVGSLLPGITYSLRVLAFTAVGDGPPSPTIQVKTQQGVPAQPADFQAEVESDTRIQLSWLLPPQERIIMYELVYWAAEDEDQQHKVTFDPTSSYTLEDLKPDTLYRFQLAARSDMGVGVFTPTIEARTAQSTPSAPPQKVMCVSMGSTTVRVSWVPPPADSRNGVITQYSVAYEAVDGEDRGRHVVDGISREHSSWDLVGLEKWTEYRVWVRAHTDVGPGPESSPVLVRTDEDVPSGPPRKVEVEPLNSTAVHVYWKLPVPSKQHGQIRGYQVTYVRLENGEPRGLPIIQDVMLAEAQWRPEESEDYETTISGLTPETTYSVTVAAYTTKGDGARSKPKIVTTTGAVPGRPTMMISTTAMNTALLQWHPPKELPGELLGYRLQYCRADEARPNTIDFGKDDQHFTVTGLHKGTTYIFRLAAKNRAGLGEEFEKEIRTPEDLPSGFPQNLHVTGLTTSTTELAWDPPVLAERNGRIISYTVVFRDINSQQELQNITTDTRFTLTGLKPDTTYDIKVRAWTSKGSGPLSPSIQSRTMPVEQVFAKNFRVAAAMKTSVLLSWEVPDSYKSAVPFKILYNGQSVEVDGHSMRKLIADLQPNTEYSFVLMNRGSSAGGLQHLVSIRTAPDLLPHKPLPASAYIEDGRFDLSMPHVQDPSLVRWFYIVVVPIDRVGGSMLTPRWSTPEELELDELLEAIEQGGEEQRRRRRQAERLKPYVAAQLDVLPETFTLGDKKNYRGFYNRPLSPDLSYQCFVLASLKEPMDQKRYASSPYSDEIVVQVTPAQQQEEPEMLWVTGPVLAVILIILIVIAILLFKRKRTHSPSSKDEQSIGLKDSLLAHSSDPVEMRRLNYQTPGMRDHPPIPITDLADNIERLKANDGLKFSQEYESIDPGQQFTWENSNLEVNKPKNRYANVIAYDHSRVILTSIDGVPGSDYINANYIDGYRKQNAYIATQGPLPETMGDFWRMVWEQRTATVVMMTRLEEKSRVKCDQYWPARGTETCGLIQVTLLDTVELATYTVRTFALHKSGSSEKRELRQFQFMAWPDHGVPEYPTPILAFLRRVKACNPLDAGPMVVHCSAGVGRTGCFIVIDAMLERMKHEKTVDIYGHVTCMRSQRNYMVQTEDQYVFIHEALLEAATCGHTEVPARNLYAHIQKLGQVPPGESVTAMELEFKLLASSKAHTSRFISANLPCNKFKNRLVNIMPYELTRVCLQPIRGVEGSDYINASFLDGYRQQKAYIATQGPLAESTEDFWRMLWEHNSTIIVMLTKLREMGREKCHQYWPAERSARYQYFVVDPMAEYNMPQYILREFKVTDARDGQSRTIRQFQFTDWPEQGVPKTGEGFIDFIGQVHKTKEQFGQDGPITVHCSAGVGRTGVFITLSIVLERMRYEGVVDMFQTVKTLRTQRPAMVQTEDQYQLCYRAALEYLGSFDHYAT

Compound: CCc1ccc(C(=O)NCCCC[C@H](NC(=O)[C@H](Cc2ccc(C(F)(F)P(=O)(O)O)cc2)NC(=O)[C@H](Cc2ccccc2)NC(=O)CO[C@H]2C[C@@H](C)CC[C@@H]2C(C)C)C(N)=O)cc1 [Compound 8]
- Ki [1]: > 1000 nM
- Ki [2]: > 1000 nM
- Ki [3]: > 1000 nM
- Ki ([4]; PTP1B): 34 ± 2.8 nM
- selectivity for TC-PTP over PTP1B ([4]; TC-PTP versus PTP1B): 8 fold
- reversibility of TC-PTP inhibition ([5]; IC50 without or with 30 min preincubation): reversible
- mode of TC-PTP inhibition ([5]; Lineweaver-Burk analysis, pNPP): competitive
- Ki ([5]; TC-PTP, pNPP substrate): 4.3 ± 0.2 nM
